Laboratory results published in ChEMBL document CHEMBL1148987, “Antimycobacterial coumarins from the sardinian giant fennel (Ferula communis)” (2004).
Converted amounts (≈) assume the structure as drawn.

How the values were obtained:
Format in all cases: functional
[1] = tested on: Mycolicibacterium fortuitum; assay: Antimycobacterial activity against Mycobacterium fortuitum ATCC 6841 after 72 hrs by MTT assay; settings: ATCC 6841, 72 h
How it was run: (§1)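 Standard broth microdilution MIC in Ca2+/Mg2+-adjusted Mueller-Hinton broth; strains kept on Columbia blood agar with 5% defibrinated horse blood. DMSO stocks diluted into MHB, 2-fold series with final range […]. Inoculum from 0.5 McFarland standard in saline, final 5 × 10^5 cfu/mL; 37 °C for 72 h. Growth read by MTT (20 min, 37 °C, blue = growth); MIC = lowest concentration with no growth.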

Mycolicibacterium phlei = assay: Antimycobacterial activity against Mycobacterium phlei ATCC 11758 after 72 hrs by MTT assay; settings: ATCC 11758, 72 h; how it was run: as §1
Mycolicibacterium aurum = assay: Antimycobacterial activity against Mycobacterium aurum after 120 hrs by MTT assay
How it was run: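 Broth microdilution MIC in Ca2+/Mg2+-adjusted Mueller-Hinton broth; strain maintained on Columbia blood agar with 5% defibrinated horse blood. Compounds dissolved in DMSO, diluted into MHB, 2-fold serial dilutions giving final 512 to 1 μg/mL. Inoculum from 0.5 McFarland in saline, final 5 × 10^5 cfu/mL. Incubated 37 °C, 120 h. MTT added, 20 min at 37 °C; blue indicates growth; MIC = lowest concentration without growth.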

[2] = tested on: Mycolicibacterium smegmatis; assay: Antimycobacterial activity against Mycobacterium smegmatis ATCC 14468 after 72 hrs by MTT assay; settings: ATCC 14468, 72 h; how it was run: as §1

Row | Structure (SMILES) | MIC [1] [µg/mL] | MIC (Mycolicibacterium phlei) [µg/mL] | MIC (Mycolicibacterium aurum) [µg/mL] | MIC [2] [µg/mL]
1 | CC(C)=CCC/C(C)=C/CC/C(C)=C/Cc1c(O)c2ccccc2oc1=O | 2 (≈ 5.46 µM) | 2 (≈ 5.46 µM) | 2 (≈ 5.46 µM) | 0.5 (≈ 1.36 µM)
2 | CCCCCCCCCc1c(O)c2ccccc2oc1=O | 3.5 (≈ 12.1 µM) | – | – | –
3 | C/C(=C\CC/C(C)=C/Cc1c(O)c2ccccc2oc1=O)CC/C=C(\C)COC(=O)c1ccccc1 | 16 (≈ 32.9 µM) | 2 (≈ 4.11 µM) | 8 (≈ 16.4 µM) | 2 (≈ 4.11 µM)
4 | C/C(=C\CC/C(C)=C/CC/C(C)=C/Cc1c(O)c2ccccc2oc1=O)CO | 64 (≈ 167 µM) | 16 (≈ 41.8 µM) | 32 (≈ 83.7 µM) | 16 (≈ 41.8 µM)
5 | CC(=O)OC/C(C)=C/CC/C(C)=C/CC/C(C)=C/Cc1c(O)c2ccccc2oc1=O | 32 (≈ 75.4 µM) | 8 (≈ 18.8 µM) | 16 (≈ 37.7 µM) | 8 (≈ 18.8 µM)
6 | CC[C@@H](CO)NCCN[C@@H](CC)CO [ETHAMBUTOL] | 8 (≈ 39.2 µM) | 2 (≈ 9.79 µM) | 0.5 (≈ 2.45 µM) | 0.5 (≈ 2.45 µM)
7 | NNC(=O)c1ccncc1 [ISONIAZID] | 0.5 (≈ 3.65 µM) | 4 (≈ 29.2 µM) | 2 (≈ 14.6 µM) | 1 (≈ 7.29 µM)
